Only some compounds are listed: those with a hit (about 3.6% of all), similar ones and a draw of the others.
HSF1 inhib – HSF1 inhibition; NIH3T3-HGL HSE-luciferase, MG132-induced, luminescence 8 h; hits give low values; activity change, negative = inhibition, % at 7.5 µM (by protocol); AID 2098; actives 0.77% (n = 300,000);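 active means more than half of replicate wells show activity change below -50%, luminescence cut by over half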;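 further: luciferase reports HSF-1 transcriptional activity via heat shock element; 0% = median of DMSO wells and -100% = zero luminescence signal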
PolyA inh – blocks polyadenylation in yeast reporter cells; S. cerevisiae SKY197-pL101 polyadenylation reporter, beta-gal luminescence; efflux-impaired pdr1/pdr3 knockout yeast; score 100 = 6 SD above DMSO; activity score, % at 12 µM; actives 0.02% (n = 300,000); AID 1875;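 active means lowest replicate activity score at least 50, where 100 means six control SD above control mean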;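 further: yeast exposed to compound for 9 h at 30 °C; higher score means more reporter readthrough which indicates perturbed polyadenylation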
Hsp70 activator – switches on Hsp70 transcription; HeLa Hsp70 promoter luciferase reporter, luminescence; scaled: vehicle 0, proteasome-inhibitor control 100%; activation, % at 10 µM; actives 0.04% (n = 200,000); AID 1203;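 active means activation above the mean across all tested compounds plus 3 SD, cutoff set per campaign, cut at about 5.5% in these data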;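 further: 100% = MG132 at 30 µM as the positive control and 0% = DMSO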
AHR activator – activates the human aryl hydrocarbon receptor. P35869. AHR-responsive luciferase reporter cells, luminescence. activation, % at 5 µM. actives 2.5% (n = 320,000). AID 2796; in the data active means activation above about 47%;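 further: 0% = vehicle wells and 100% = reference agonist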
Target sequence (P35869 whole entry, looked up): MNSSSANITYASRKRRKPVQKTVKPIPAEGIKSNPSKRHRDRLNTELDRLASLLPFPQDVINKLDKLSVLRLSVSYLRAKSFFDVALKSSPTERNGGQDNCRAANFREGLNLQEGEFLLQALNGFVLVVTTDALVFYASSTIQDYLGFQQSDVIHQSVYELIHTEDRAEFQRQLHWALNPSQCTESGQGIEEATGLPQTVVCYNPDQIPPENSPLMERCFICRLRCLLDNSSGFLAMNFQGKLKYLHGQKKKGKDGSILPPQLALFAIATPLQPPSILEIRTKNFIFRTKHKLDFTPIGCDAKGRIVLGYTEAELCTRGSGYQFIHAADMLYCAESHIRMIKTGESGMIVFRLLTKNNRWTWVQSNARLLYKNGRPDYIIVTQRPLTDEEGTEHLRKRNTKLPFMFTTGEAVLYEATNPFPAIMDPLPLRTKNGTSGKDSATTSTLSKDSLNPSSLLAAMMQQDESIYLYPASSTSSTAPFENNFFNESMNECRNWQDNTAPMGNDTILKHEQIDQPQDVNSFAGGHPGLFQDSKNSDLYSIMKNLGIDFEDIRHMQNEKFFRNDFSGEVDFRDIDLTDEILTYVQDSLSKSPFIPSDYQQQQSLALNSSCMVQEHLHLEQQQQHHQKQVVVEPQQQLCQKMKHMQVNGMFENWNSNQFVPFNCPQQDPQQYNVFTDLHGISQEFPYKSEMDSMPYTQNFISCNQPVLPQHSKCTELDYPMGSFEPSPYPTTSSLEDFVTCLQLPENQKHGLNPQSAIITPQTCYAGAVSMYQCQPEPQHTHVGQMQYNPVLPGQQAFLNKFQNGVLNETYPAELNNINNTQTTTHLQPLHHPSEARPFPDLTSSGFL
STAT3 activator – STAT3 signaling activation; U3A cells, IL-6 STAT3-luciferase reporter, luminescence; 100% = signal with IL-6 EC80 alone; activation (% of control), % at 5.6 µM; actives 0.91% (n = 190,000);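 active means activation above the screen-wide mean of compound activation plus 3 SD, cut at about 130% in these data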;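 further: 0% = background luminescence of wells with medium and substrate only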
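Test system: human U3A cells carrying STAT3-luciferase construct; control set: IL-6-only wells as 100% reference; timing: compound pre-incubation 1 h before IL-6, then 6 h stimulation at 37 °C; also added: IL-6 stimulus at 33 ng/mL final; evaluation: % activation versus median of IL-6-stimulated wells; detection: reporter luminescence signal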
PERK inh – inhibitors of human PERK kinase; Q9NZJ5; CHO PERK-DD fusion, SEAP luminescence translation reporter; actives 0.17% (n = 220,000); inhibition, % at 5.6 µM;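 active means inhibition above the mean inhibition of all tested compounds plus 3 SD, set separately per screening campaign, cut at about 2.9% in these data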;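 further: PERK kinase domain activated by AP20187 dimerizer at 100 nM; 0% = DMSO with dimerizer and 100% = rapamycin at 8.4 µM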
* marks the source's active call; other numbers are inactive results; · = not tested or not shown.

SMILES	HSF1 inhib	PolyA inh	Hsp70 activator	AHR activator	STAT3 activator	PERK inh
COc1ccc(NC(=O)c2cc(-c3ccncc3)nc3ccccc23)c(OC)c1	·	·	·	56.5*	·	·
NC(=O)CSc1nnc(NC(=O)c2ccc(S(=O)(=O)N3CCCCC3)cc2)s1	-4.9	1.8	·	-1.9	·	·
CN(Cc1cn(-c2ccccc2)nc1-c1ccc2c(c1)OCO2)Cc1nccn1C	4.8	4.0	0.2	47.8*	102.5	-0.7
CCSc1nc2c(c(=O)[nH]1)C(c1ccncc1)C(C(=O)OC(C)C)=C(C)N2 (configuration not stated)	5.5	-2.6	-0.1	48.5*	110.7	0.1
O=C(NCCCN1CCOCC1)c1ccc(Cl)c([N+](=O)[O-])c1	-2.8	-2.6	·	-1.8	·	·
Cc1sc2nc(-c3ccccc3)[nH]c(=O)c2c1-c1ccccc1	-0.7	-12.8	-0.3	48.0*	94.3	1.1
Oc1c(C=Nc2ccccc2Cl)[nH]c2ccccc12	-32.5	17.7	·	57.4*	·	-0.7
COc1ccc(-c2cc3cc4c(cc3cn2)OCO4)cc1	·	·	·	38.9	·	·
CCc1ccc(Nc2nc(N)nc(CSc3nnnn3-c3ccccc3)n2)cc1	9.3	0.9	-0.3	49.7*	113.9	-0.1
COc1cccc(NC(=O)COC(=O)C2CC2)c1	·	·	·	0.6	·	·
COc1ccccc1C(=O)NC(=S)NNC(=O)c1sc2ccccc2c1Cl	-5.9	26.8	-0.1	19.9	116.0	0.5
COc1ccc(CCNC(=O)C2CCN(C(=O)c3ccc(Br)cc3)CC2)cc1OC	-11.2	8.1	·	-1.9	·	·
CCNC(=S)N/N=C/c1cn(Cc2ccc(F)cc2)c2ccccc12	19.6	0.1	-0.2	39.3	105.9	-0.7
COc1ccccc1NC(=O)C(=O)N/N=C/c1cccs1	1.4	18.0	0.3	47.1*	105.5	-0.1
CCOC(=O)N1CCN(c2nc(C)c3c(n2)CCCC3=O)CC1	-69.5*	-7.5	0.1	-11.0	92.0	-0.7
O=[N+]([O-])c1ccc(N/N=C/c2cccnc2)cc1	-2.6	2.2	·	-2.9	·	·
Cc1ccc2nc(SC(C(=O)Nc3ccc(F)cc3)c3ccccc3)[nH]c2c1 (configuration not stated)	0.7	3.9	-0.2	78.9*	100.3	-1.2
O=C(Nc1nc2ccc(F)cc2s1)C1=COCCO1	-7.7	-17.8	·	48.0*	·	·
Cc1ccc(-c2cc(NC(=O)c3ccccc3[N+](=O)[O-])n[nH]2)cc1	8.0	8.5	·	44.7	·	·
Nc1cc(=O)[nH]c2nnc(SCC(=O)Nc3cccc4ccccc34)n12	-5.4	-13.3	·	-1.4	·	·
COc1ccc(C(=O)Nc2ccc3c(c2)nc(CN2CCCC2)n3C)cc1	-85.6*	1.7	-0.1	4.5	84.1	1.8
COc1ccc(C)cc1NS(=O)(=O)c1ccc(NC(=O)CN(c2cc([N+](=O)[O-])ccc2C)S(C)(=O)=O)cc1	17.9	-11.1	-0.5	47.7*	102.8	0.1
Cc1ccccc1S(=O)(=O)Cc1ccc(C(=O)N2CCN(c3ncccn3)CC2)o1	2.0	-10.6	0.3	1.6	93.7	-0.9
CN1CCN(c2ccc(CNC(=O)c3cc4ccccc4o3)cc2)CC1	-2.3	3.0	·	-1.4	·	-1.2
Cc1ccc(NC(=O)c2cccc(C(=O)OC(C)C)n2)c(Br)c1	-8.9	2.0	-0.2	-0.1	85.1	-0.1
SMILES	HSF1 inhib	PolyA inh	Hsp70 activator	AHR activator	STAT3 activator	PERK inh
O=C(CNC(=O)c1ccccc1)OCc1nc2ccccc2s1	2.7	-7.5	-0.1	18.7	135.9*	0.4
Cc1cc(NC(=O)/C=C/c2ccc(F)cc2)n(-c2nc3ccccc3[nH]2)n1	7.0	30.3	-0.3	8.6	105.9	0.1
COc1cccc(CNC(=O)CS(=O)(=O)Cc2nc(-c3ccc(C)cc3)oc2C)c1OC	2.3	-11.3	·	1.5	·	·
O=C(COC(=O)Cc1ccc(S(=O)(=O)N2CCOCC2)s1)NCc1ccc(Cl)cc1	1.4	56.3*	-0.3	-3.2	108.3	0.6
COc1ccc(CCNC(=O)C2CCCN(S(=O)(=O)c3ccc(F)cc3)C2)cc1OC (configuration not stated)	-56.5*	9.5	·	1.7	·	·
NC(=S)N/N=C\c1ccccc1OCc1ccccc1	3.5	3.7	-0.4	32.6	99.8	1.0
O=C(Nn1c(-c2ccccc2)nc2ccccc2c1=O)C1CCC1	-4.4	3.9	0.0	47.2*	111.3	-0.6
O=C(Nc1cc(C(F)(F)F)ccc1N1CCOCC1)c1ccc2ccccc2n1	1.9	-14.6	-0.3	28.9	133.7*	0.8
CC(C)N1CCC(N2CCN(C3CCCC3)CC2CCO)CC1 (configuration not stated)	-56.0*	-9.6	-0.2	-0.4	101.3	0.4
O=C(COc1ccc(-n2cnnn2)cc1)Nc1ccc(F)c(F)c1	·	·	·	-2.6	·	·
NC(=O)c1ccc(SCC(=O)OCC(=O)NCc2cccs2)c([N+](=O)[O-])c1	·	·	·	4.4	·	·
O=C(NCc1ccccc1)c1nc(S(=O)(=O)Cc2ccccc2)ncc1Cl	174.5	-22.8	·	1.2	·	·
CCCCCCCCCCCCOC(=O)C[N+](C)(C)C	-17.7	11.1	·	-1.1	·	3.2*
COc1ccc(N(CC(=O)NCc2ccc(F)cc2)C(=O)Cn2nnc(-c3ccc(C)o3)n2)cc1OC	-87.0*	-8.7	·	0.8	·	·
CC1CCCC(C)N1/N=C/c1ccccc1Br (configuration not stated)	-2.4	0.7	·	3.5	·	·
COc1ccccc1OCc1nc2ccccc2[nH]1	30.3	-1.8	0.5	11.1	94.8	-0.1
COc1ccc(C)cc1NC(=O)Nc1ccc2c(c1)CCC2	0.2	-15.8	·	77.3*	·	·
CCn1c2ccccc2c2cc(NC(=O)c3ccc(Br)o3)ccc21	8.0	-12.2	-0.1	62.7*	102.4	0.2
COc1ccccc1CCNC(=O)CCn1nc(C)c2c(C)n(-c3ccccc3)nc2c1=O	3.4	3.2	·	2.9	·	·
Nc1ccc(-c2nc3ccccc3[nH]2)cc1	24.1	-6.2	-0.4	17.1	102.0	0.7
COc1ccccc1NS(=O)(=O)c1cccc(C(=O)N2CCCCCCC2)c1	4.6	12.1	·	3.8	·	·
COc1cc(C2=CN(Cc3ccccc3)CCC2=O)cc(OC)c1OC	·	·	·	6.1	·	·
Cn1ncc([N+](=O)[O-])c1C(=O)Nc1ccc(-c2ccccc2)cc1	4.6	1.9	·	72.6*	·	·
CC(C)=CCc1c(O)cc2c(=O)c3ccc(O)cc3oc2c1O	-36.8	-0.9	·	62.5*	·	·
COc1ccccc1NC(=O)/C(=C\c1cccs1)NC(=O)c1ccco1	23.2	7.6	·	66.3*	·	-0.2
COCCNc1nnc(SCC(=O)NC2CCCCC2)s1	·	·	·	0.6	·	·
CCOC(=O)N1CCN(C(=O)c2ccccc2NC(=O)COc2ccccc2)CC1	1.6	-11.2	·	2.3	·	·
